PMC8802302 (Journal of Medicinal Chemistry, 2021)

Columns and labels:
NUAK1 [1] = target: T1, NUAK1 (Homo sapiens, UniProt O60285); assay: NanoBRET assay follow-up; type: cell-based
T1 sequence (O60285 1-661): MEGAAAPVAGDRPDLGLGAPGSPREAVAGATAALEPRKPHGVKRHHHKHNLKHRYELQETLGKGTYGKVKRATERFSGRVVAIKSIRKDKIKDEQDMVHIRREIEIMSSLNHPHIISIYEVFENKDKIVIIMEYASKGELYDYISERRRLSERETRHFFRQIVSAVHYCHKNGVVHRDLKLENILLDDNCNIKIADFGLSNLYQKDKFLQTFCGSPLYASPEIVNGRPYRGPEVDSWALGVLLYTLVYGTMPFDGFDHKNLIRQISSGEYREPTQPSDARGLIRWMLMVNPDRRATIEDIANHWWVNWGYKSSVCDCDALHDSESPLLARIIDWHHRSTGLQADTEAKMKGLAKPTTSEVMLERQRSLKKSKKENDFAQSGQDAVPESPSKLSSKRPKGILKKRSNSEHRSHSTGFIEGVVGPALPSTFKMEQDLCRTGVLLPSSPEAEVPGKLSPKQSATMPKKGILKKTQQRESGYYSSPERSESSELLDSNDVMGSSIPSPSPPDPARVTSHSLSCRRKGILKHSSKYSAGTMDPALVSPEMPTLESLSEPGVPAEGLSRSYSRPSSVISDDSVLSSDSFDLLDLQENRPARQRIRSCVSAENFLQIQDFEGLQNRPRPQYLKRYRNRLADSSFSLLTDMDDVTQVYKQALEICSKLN

16-member kinase panel = assay: Eurofins custom enzymatic kinase panel, count of kinases inhibited; type: biochemical; conditions: 16-member Eurofins panel, 1 μM
Method in brief: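 Radiometric kinase assays were run with ATP at Km. Each test compound was tested at a single concentration of 1 μM, in duplicate, against each panel kinase, with results as percent of control. The count is the number of kinases at ≤ 10 PoC, i.e. inhibited ≥ 90%.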

MARK3 (NLuc-MARK3) = MARK3 (NLuc-MARK3) (Homo sapiens, UniProt P27448); assay: NanoBRET cellular target engagement assay; type: cell-based
LRRK2 = LRRK2 (Homo sapiens, UniProt Q5S007); assay: NanoBRET assay follow-up; type: cell-based; conditions: singlicate (n = 1) dose–response
[2] = tested on: 403 wild-type (WT) human kinases; assay: DiscoverX scanMAX kinome-wide selectivity screen; type: binding; conditions: 403 WT human kinases; for no. kinases with PoC < 10: DiscoverX scanMAX, 1 μM; for S10 (1 μM): Percentage of screened kinases with PoC values < 10 at 1 μM
PAMPA permeability = type: in vitro ADME; conditions: PBS pH 7.4, 5 h incubation
Method in brief: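 DMSO stocks of test compound were diluted in PBS pH 7.4 and added to the donor side of a precoated PAMPA plate, with PBS pH 7.4 as acceptor, for 5 h. Both compartments were quantified by chemiluminescent nitrogen detection against a calibration curve, with background nitrogen corrected. Effective permeability was calculated from donor and acceptor concentrations, using measured rather than assumed solubility.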

TBK1 = target: T2, TBK1 (Homo sapiens, UniProt Q9UHD2); assay: Eurofins kinase enzymatic radiometric assay; type: biochemical; conditions: enzymatic IC50 values
T2 sequence (Q9UHD2 1-729): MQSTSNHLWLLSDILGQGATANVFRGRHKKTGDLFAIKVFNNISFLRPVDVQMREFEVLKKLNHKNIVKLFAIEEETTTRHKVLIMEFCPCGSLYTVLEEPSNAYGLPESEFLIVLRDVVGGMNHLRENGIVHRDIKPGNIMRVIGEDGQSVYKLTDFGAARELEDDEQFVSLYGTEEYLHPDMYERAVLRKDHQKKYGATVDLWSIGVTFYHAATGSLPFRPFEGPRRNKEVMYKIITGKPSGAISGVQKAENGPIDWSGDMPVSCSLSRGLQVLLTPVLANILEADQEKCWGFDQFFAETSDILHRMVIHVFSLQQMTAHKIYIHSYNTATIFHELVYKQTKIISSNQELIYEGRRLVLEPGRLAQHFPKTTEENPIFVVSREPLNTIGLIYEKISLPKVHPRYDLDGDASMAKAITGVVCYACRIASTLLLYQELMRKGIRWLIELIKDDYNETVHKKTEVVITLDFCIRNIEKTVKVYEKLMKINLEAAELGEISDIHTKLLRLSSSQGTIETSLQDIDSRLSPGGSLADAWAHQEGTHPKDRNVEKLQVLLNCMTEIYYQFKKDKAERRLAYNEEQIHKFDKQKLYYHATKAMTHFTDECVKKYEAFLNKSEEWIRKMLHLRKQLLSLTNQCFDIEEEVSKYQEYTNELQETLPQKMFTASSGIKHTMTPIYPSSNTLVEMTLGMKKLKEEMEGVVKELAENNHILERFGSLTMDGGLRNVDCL
Method in brief: (§1)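 Both kinases of each pair (NUAK1/NUAK2; TBK1/IKKε) were tested in radiometric assays with ATP at Km. Test compounds were run as 9-point dose–response curves in duplicate. IC50 values for the two kinases were then compared as a fold difference.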

NUAK1 [3] = target: T1, NUAK1; assay: Eurofins kinase enzymatic radiometric assay; type: biochemical; conditions: enzymatic IC50 values
Method in brief: as §1

MYLK2 = MYLK2 (Homo sapiens, UniProt Q9H1R3); assay: NanoBRET assay follow-up; type: cell-based
TYK2 = TYK2 (Homo sapiens, UniProt P29597); assay: NanoBRET assay follow-up; type: cell-based; conditions: singlicate (n = 1) dose–response
MARK4 (NLuc-MARK4) = target: T3, MARK4 (NLuc-MARK4) (Homo sapiens, UniProt Q96L34); assay: NanoBRET cellular target engagement assay; type: cell-based; conditions: HEK293, 0.5 μM tracer K-5; n = 1 where no error, SEM n = 2
T3 sequence (Q96L34 1-752): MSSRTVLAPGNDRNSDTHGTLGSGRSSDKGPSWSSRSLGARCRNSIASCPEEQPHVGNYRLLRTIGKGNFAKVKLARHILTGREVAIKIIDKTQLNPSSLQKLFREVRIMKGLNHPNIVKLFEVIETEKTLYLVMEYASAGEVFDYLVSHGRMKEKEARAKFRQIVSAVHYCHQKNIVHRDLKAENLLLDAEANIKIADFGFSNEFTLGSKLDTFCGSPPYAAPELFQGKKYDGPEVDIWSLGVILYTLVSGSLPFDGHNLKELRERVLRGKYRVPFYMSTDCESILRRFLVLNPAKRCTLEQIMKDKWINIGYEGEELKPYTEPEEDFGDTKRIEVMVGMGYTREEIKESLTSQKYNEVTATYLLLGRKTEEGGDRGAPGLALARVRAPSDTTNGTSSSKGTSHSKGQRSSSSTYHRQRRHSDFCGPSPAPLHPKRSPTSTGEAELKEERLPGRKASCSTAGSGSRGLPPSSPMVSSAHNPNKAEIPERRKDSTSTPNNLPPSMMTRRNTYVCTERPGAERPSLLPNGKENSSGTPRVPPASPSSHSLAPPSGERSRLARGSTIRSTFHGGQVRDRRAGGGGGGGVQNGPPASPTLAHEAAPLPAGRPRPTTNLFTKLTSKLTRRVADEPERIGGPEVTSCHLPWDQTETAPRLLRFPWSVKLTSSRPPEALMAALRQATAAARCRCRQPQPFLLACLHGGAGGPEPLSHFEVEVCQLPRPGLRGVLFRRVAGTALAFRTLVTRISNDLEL

DRAK1 (DRAK1-NLuc) = target: T4, DRAK1 (DRAK1-NLuc) (Homo sapiens, UniProt Q9UEE5); assay: NanoBRET cellular target engagement assay; type: cell-based; conditions: HEK293, 0.5 μM tracer K-9; n = 1 where no error, SEM n = 3
T4 sequence (Q9UEE5 1-414): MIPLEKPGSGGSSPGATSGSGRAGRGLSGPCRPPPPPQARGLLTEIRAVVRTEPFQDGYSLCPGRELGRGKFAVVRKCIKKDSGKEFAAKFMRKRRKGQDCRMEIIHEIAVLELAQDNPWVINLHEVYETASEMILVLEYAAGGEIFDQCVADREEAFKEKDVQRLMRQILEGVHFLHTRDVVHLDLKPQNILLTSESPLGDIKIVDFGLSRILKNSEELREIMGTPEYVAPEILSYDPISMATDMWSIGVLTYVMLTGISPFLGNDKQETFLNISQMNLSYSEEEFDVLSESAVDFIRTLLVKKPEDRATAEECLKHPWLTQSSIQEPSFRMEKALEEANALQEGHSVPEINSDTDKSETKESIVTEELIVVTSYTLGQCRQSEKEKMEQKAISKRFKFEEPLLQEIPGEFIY

TBK1 (NLuc-TBK1) = target: T5, TBK1 (NLuc-TBK1) (Homo sapiens, UniProt Q9UHD2); assay: NanoBRET cellular target engagement assay; type: cell-based; conditions: HEK293, 0.5 μM tracer K-5; n = 1 where no error, SEM n = 3
T5 sequence (Q9UHD2 1-729): T2 sequence (Q9UHD2 1-729)
Method in brief: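 HEK293 cells were grown in DMEM with 10% FBS at 37 °C under 5% CO2, passaged every 72 h with trypsin and kept below confluency. Cells expressed NanoLuc fusions (DRAK1-NLuc or NLuc-TBK1). Dose–response was run per the manufacturer's protocol, with 0.5 μM tracer K-9 for DRAK1 and 0.5 μM tracer K-5 for TBK1. SEM was reported where assays were repeated.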

Chain of TYK2 (P29597 whole entry): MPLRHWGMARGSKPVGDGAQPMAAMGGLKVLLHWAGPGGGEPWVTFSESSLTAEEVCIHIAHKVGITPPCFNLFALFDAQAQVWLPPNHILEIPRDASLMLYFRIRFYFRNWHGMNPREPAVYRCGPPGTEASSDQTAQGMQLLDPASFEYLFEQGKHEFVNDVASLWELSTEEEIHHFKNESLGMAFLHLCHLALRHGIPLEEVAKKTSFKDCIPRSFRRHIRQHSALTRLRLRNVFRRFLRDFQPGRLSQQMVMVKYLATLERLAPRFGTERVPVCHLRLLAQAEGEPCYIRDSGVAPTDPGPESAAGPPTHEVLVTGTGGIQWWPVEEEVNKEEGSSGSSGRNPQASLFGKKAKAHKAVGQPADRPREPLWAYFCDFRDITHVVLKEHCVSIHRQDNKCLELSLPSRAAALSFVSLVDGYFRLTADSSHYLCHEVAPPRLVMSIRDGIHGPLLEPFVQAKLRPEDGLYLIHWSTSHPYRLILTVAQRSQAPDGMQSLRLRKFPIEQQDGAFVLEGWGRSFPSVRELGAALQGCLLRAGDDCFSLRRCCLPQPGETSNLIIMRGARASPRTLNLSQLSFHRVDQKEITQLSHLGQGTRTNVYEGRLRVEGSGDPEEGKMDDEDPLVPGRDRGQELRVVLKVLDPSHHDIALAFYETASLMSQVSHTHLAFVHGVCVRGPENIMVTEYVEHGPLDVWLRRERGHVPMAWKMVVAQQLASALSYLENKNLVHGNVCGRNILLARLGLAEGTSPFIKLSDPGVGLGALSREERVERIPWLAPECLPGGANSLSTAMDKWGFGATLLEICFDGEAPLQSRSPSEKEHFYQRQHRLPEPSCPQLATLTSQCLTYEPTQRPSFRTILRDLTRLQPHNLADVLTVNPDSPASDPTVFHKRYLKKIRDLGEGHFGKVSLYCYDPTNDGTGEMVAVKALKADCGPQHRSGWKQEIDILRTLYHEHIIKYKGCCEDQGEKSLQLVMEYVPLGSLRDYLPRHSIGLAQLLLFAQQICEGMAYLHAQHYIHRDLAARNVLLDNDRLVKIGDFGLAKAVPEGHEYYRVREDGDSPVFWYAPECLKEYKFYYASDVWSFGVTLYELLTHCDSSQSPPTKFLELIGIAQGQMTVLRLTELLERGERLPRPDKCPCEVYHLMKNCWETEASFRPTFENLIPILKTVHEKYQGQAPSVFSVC
Chain of MARK3 (NLuc-MARK3) (P27448 whole entry): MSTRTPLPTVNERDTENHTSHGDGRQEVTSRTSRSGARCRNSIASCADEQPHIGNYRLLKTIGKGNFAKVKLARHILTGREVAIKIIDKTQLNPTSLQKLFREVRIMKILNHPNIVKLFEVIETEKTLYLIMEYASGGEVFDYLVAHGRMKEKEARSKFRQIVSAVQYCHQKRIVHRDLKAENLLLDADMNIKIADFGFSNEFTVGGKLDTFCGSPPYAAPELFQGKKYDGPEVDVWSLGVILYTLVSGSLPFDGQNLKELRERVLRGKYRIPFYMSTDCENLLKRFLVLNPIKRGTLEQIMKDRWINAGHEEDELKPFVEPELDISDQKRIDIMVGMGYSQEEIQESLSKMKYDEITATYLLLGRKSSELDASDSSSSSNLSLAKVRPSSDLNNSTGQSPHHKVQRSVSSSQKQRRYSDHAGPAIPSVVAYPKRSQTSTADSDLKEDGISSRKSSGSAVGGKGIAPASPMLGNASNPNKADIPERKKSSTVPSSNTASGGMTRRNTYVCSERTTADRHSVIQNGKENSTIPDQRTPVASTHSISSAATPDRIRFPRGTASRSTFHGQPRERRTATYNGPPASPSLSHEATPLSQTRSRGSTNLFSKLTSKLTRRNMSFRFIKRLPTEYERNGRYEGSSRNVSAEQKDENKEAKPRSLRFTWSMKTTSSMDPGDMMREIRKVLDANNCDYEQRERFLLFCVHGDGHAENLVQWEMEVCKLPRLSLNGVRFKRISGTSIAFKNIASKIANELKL
Chain of MYLK2 (Q9H1R3 whole entry): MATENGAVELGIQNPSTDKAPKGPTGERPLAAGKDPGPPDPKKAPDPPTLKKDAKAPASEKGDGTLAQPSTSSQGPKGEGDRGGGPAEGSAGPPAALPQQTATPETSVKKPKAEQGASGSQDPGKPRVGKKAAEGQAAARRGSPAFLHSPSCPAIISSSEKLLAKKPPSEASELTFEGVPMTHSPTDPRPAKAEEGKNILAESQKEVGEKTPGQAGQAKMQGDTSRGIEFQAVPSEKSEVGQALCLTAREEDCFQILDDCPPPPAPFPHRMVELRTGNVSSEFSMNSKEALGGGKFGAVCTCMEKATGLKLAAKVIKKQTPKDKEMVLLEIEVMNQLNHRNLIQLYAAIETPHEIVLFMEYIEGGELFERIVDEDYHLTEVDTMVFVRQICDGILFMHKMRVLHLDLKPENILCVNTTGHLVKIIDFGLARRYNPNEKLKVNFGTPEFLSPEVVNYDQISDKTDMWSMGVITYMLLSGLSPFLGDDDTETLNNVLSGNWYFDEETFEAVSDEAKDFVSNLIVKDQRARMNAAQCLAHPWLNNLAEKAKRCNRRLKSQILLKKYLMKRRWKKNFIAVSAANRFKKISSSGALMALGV
Chain of LRRK2 (Q5S007 whole entry): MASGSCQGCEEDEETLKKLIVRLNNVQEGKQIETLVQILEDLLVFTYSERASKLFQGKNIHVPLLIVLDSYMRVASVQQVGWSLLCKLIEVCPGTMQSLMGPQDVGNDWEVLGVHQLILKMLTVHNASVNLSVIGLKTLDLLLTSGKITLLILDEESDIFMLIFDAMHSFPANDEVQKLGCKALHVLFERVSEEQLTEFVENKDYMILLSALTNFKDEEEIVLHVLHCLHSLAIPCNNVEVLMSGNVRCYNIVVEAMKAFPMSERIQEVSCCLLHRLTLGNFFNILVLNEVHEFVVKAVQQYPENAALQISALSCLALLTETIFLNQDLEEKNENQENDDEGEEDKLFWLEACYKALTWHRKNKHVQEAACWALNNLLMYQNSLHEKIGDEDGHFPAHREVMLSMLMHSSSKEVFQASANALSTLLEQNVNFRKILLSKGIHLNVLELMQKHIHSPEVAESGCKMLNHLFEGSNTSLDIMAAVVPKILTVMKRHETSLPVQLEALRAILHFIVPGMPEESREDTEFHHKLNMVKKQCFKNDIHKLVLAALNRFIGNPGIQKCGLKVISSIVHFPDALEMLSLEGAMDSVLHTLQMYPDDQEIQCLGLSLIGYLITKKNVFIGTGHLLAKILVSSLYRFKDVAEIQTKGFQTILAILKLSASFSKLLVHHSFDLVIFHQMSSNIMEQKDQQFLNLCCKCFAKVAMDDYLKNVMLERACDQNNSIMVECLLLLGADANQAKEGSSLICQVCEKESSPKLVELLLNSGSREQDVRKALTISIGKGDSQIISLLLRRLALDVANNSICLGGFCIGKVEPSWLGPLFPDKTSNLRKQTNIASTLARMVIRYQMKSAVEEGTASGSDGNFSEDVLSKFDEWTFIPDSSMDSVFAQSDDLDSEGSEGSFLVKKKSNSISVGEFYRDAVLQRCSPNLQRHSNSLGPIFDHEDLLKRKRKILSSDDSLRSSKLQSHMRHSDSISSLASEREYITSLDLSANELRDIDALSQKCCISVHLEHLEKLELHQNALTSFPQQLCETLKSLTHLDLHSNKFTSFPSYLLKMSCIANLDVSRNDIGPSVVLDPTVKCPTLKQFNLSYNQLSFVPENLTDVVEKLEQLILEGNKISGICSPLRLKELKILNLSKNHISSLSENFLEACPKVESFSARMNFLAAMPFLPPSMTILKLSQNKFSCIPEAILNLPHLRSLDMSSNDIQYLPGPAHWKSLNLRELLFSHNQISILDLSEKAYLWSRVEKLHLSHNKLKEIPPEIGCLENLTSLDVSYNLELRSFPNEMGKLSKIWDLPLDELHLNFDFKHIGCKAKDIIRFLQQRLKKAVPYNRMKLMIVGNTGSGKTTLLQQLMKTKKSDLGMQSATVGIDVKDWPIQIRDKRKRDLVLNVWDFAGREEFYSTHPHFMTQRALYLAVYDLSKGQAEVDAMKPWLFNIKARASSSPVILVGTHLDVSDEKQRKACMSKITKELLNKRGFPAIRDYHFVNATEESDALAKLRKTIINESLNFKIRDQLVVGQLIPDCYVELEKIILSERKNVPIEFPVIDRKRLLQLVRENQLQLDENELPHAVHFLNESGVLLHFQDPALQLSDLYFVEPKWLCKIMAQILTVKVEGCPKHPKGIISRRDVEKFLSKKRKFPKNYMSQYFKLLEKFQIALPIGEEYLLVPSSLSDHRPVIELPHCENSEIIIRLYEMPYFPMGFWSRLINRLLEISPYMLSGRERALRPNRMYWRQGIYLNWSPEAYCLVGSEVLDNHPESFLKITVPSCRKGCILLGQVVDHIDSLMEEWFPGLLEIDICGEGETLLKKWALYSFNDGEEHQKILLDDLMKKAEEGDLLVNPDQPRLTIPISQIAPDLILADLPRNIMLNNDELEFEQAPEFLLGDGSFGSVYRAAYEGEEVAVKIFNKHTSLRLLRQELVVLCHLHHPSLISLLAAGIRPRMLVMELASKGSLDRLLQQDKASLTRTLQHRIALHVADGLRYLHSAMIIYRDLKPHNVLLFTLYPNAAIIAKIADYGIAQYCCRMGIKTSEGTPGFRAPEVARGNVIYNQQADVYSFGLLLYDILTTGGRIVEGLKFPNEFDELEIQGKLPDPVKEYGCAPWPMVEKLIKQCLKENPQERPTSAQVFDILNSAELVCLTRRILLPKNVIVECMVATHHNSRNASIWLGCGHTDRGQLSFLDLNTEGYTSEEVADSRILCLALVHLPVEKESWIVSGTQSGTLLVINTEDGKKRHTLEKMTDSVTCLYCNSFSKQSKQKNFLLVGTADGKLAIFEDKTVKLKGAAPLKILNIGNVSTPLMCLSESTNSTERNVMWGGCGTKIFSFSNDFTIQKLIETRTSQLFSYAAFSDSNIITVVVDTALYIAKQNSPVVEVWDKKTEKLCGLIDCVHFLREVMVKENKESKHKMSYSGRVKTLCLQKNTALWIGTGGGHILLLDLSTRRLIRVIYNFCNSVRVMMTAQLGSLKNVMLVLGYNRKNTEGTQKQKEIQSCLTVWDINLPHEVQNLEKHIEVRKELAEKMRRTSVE

SMILES | no. kinases ≤ 10 PoC in enzyme panel (16-member kinase panel) | Pe (permeability coefficient, PAMPA) (PAMPA permeability) | no. kinases with PoC < 10 [2] | S10 (1 μM) [2] | further results
Cc1nn(CC(F)(F)F)cc1Nc1ncc(C2CC2)c(NCCc2c[nH]cn2)n1 [Compound 3, N^4-(2-(1H-Imidazol-4-yl)ethyl)-5-cyclopropyl-N^2-(3-methyl-1-(2,2,2-trifluoroethyl)-1H-pyrazol-4-yl)pyrimidine-2,4-diamine] | 0 | low permeability | 2 | 0.005 | LRRK2 NanoBRET IC50 (LRRK2): did not have any activity
Cc1nn(CC(F)(F)F)cc1Nc1ncc(C2CC2)c(NCc2ccc(S(N)(=O)=O)cc2)n1 [Compound 5, 4-(((5-Cyclopropyl-2-((3-methyl-1-(2,2,2-trifluoroethyl)-1H-pyrazol-4-yl)amino)pyrimidin-4-yl)amino)methyl)benzenesulfonamide] | 1 | below the limit of quantitation | 2 | 0.005 | fold difference in potency for TBK1 and IKKε (TBK1): 8 fold
Cc1nn(CC(F)(F)F)cc1Nc1nccc(NCCc2cnc[nH]2)n1 [Compound 15, N^4-(2-(1H-Imidazol-5-yl)ethyl)-N^2-(3-methyl-1-(2,2,2-trifluoroethyl)-1H-pyrazol-4-yl)pyrimidine-2,4-diamine] | 0 | low permeability | 0 | – | fold loss in potency, enzymatic versus NanoBRET, MYLK2 (MYLK2): < 10 fold; MYLK2 NanoBRET IC50 (MYLK2; singlicate (n = 1) dose–response): single digit micromolar activity
O=C(NCCCNc1nc(Nc2cccc(NC(=O)N3CCCC3)c2)ncc1Br)C1CCC1 [Compound 18, N-(3-((5-Bromo-4-((3-(cyclobutanecarboxamido)propyl)amino)pyrimidin-2-yl)amino)phenyl)pyrrolidine-1-carboxamide] | 16 | – | 90 | 0.223 | MARK4 NanoBRET IC50 (MARK4 (NLuc-MARK4)): submicromolar; DRAK1 NanoBRET IC50 (DRAK1 (DRAK1-NLuc)): submicromolar; TBK1 NanoBRET IC50 (TBK1 (NLuc-TBK1)): submicromolar; MARK3 NanoBRET IC50 (MARK3 (NLuc-MARK3); HEK293, 0.5 μM tracer K-9, n = 1 where no error, SEM n = 2): submicromolar

Now from value to compound, other results behind:

no. kinases ≤ 10 PoC in enzyme panel (16-member kinase panel) | Pe (permeability coefficient, PAMPA) (PAMPA permeability) | SMILES | no. kinases with PoC < 10 [2] | S10 (1 μM) [2] | further results
16 | – | O=C(NCCCNc1nc(Nc2cccc(NC(=O)N3CCCC3)c2)ncc1I)c1cccs1 [BX-795, reference compound] | – | – | IC50 (NUAK1 [1]): 187 nM; fold loss in potency, enzymatic to NanoBRET, NUAK1 (NUAK1 [1]; published enzymatic IC50 vs NanoBRET IC50): ~34 fold; IC50 (MARK3 (NLuc-MARK3)): 515 nM
4 | below the limit of quantitation | NS(=O)(=O)c1ccc(CNc2nc(Nc3cccc(NC(=O)N4CCCC4)c3)ncc2Br)cc1 [Compound 13, N-(3-((5-Bromo-4-((4-sulfamoylbenzyl)amino)pyrimidin-2-yl)amino)phenyl)pyrrolidine-1-carboxamide] | – | 0.03 | fold difference between NUAK1 and NUAK2 (NUAK1 [3]): ~3 fold
0 | below the limit of quantitation | NS(=O)(=O)c1ccc(CNc2ccnc(Nc3cccc(NC(=O)N4CCCC4)c3)n2)cc1 [Compound 16, N-(3-((4-((4-Sulfamoylbenzyl)amino)pyrimidin-2-yl)amino)phenyl)pyrrolidine-1-carboxamide] | 1 | – | TYK2 NanoBRET IC50 (TYK2): did not have any activity
0 | – | NS(=O)(=O)c1ccc(CNc2ccnc(Nc3cccc(CN4CCOCC4)c3)n2)cc1 [Compound 19, 4-(((2-((3-(Morpholinomethyl)phenyl)amino)pyrimidin-4-yl)amino)methyl)benzenesulfonamide] | 3 | 0.007 | TYK2 NanoBRET IC50 (TYK2): did not have any activity
